Source: ChEMBL document CHEMBL4680064, “Natural product inspired optimization of a selective TRPV6 calcium channel inhibitor” (RSC Med Chem, 2020)
Active and inactive are the calls of the source.

Assays:
[1] = target: Voltage-gated inwardly rectifying potassium channel KCNH2 (Homo sapiens, UniProt Q12809); experiment: Inhibition of human ERG at 10 uM
[2] = target: T1, Transient receptor potential cation channel subfamily V member 6 (Homo sapiens) (UniProt Q9H1D0); experiment: Inhibition of human TRPV6 expressed in HEK293 cells assessed as reduction in Cd2+ influx at 10 uM preincubated with compound followed by Cdcl2 addition measured for 12 to 30 mins by Leadmium-green and Alexafluor-594 conjugate based confocal microscopic analysis; format: cell-based; conditions: time lower […], time upper 30.0 min
T1 sequence (whole entry): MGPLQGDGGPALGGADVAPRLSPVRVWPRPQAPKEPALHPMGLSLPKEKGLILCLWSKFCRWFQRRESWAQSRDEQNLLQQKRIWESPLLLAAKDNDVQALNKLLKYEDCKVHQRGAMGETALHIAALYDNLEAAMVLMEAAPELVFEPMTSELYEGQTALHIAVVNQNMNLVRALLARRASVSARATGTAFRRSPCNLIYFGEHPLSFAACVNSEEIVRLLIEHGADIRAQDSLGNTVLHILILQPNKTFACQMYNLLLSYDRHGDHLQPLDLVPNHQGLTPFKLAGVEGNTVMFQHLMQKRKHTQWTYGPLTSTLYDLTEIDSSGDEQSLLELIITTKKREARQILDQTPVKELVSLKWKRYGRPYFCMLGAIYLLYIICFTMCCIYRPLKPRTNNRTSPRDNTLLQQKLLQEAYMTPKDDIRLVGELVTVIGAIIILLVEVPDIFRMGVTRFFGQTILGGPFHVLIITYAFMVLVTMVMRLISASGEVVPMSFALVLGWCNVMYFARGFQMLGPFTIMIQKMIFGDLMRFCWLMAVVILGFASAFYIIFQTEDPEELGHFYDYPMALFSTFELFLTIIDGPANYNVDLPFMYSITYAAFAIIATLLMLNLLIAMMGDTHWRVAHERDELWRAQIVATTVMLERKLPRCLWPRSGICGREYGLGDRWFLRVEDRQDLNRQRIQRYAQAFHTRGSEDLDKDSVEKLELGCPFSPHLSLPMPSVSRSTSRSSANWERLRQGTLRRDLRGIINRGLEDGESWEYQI
How it was run: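 HEK-hTRPV6 cells on poly-D-lysine chambered coverglass, 24 h. Stained 30 min at 37 °C in nominally Ca²⁺-free buffer with Leadmium Green, Hoechst 33258 and WGA-Alexa Fluor 594 at 5, 1 and 5 ng/µL final. Washed, then test compound at 10 µM or DMSO added. CdCl2 at 50 µM final was added at the start of 30 min confocal imaging at 100X. Total fluorescence per channel was plotted over time.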

D(2) dopamine receptor = D(2) dopamine receptor (Homo sapiens, UniProt P14416); experiment: Inhibition of human dopamine D2S receptor at 10 uM
D(4) dopamine receptor = target: T2, D(4) dopamine receptor (Homo sapiens, UniProt P21917); experiment: Inhibition of human dopamine D4.4 receptor at 10 uM
T2 sequence (P21917 whole entry): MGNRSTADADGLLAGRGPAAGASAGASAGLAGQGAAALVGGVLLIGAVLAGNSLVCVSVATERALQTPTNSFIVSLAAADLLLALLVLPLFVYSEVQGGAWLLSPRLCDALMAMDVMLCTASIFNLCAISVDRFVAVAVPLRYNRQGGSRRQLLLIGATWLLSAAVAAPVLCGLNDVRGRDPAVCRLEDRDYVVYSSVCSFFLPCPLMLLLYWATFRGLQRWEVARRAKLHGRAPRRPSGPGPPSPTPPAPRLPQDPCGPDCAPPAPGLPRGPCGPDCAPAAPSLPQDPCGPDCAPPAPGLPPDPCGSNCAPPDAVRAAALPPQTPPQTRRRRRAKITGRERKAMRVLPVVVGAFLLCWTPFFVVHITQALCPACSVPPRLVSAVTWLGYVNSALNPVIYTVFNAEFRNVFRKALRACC

HEK293 [3] = experiment: Antiproliferative activity against wild type human HEK293 cells assessed as cell growth inhibition at 0.4 to 100 uM after 6 days by XTT assay; format: cell-based; conditions: hek293, 144 h, dose 0.4-100 µM, time 6 day
[4] = target: Kappa-type opioid receptor (Homo sapiens, UniProt P41145); experiment: Inhibition of human kappa-opioid receptor at 10 uM
[5] = Inhibition of rat L-type calcium channel (diltiazem site) at 10 uM
HEK293 [6] = experiment: Antiproliferative activity human HEK293 cells expressing human TRPV6 assessed as cell growth inhibition at 0.4 to 100 uM after 6 days by XTT assay; format: cell-based; conditions: hek293, 144 h, dose 0.4-100 µM, time 6 day
[7] = Inhibition of SOCE in human MDA-MB-231 cells at 5 uM pretreated for 20 mins followed by Tg addition for 10 mins followed by CaCl2 addition by FLIPR assay; format: cell-based; conditions: mda-mb-231, 0.5 h, time 30 min
How it was run: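 MDA-MB-231 cells at 6 x 10⁴ cells/well in phenol-red-free RPMI with 10% FBS, assayed 16 h later. Loaded in nominally Ca²⁺-free buffer with calcium-5 for 40 min at 37 °C. Compound, with GSK-7975A as reference, given for 20 min. After a 50 s baseline, thapsigargin was added and followed for 10 min, then CaCl2 was added. SOCE taken as AUC of the Ca²⁺ entry trace.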

D(1A) dopamine receptor = D(1A) dopamine receptor (Homo sapiens, UniProt P21728); experiment: Inhibition of human dopamine D1 receptor at 10 uM
[8] = target: T3, Alpha-1A adrenergic receptor (Homo sapiens, UniProt P35348); experiment: Inhibition of human alpha1A adrenergic receptor at 10 uM
T3 sequence (P35348 whole entry): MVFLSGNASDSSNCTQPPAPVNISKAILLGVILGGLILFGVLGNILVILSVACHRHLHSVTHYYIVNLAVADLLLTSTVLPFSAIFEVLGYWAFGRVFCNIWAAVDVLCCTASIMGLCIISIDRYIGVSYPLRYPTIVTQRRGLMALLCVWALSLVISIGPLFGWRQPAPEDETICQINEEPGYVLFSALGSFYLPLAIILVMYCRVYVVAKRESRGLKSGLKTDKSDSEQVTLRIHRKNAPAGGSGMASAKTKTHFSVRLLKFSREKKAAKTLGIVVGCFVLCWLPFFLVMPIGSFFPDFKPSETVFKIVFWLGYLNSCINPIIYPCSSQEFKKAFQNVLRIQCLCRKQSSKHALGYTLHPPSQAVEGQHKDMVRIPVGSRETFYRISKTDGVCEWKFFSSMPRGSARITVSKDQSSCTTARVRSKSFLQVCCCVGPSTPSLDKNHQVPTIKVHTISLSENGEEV

Sequence of D(1A) dopamine receptor (P21728 whole entry): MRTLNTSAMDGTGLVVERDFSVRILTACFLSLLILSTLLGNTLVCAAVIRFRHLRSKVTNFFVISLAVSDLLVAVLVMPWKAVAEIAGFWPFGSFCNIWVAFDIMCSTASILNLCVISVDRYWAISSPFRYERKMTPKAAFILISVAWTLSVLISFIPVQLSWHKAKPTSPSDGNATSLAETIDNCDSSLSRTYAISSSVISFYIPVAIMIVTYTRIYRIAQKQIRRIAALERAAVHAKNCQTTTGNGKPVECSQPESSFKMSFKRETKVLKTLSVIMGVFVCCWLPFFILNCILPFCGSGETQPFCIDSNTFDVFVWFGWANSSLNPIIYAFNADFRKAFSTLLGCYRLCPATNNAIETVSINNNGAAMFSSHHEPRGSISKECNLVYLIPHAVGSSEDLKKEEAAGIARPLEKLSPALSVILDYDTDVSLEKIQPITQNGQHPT
Sequence of Voltage-gated inwardly rectifying potassium channel KCNH2 (Q12809 whole entry): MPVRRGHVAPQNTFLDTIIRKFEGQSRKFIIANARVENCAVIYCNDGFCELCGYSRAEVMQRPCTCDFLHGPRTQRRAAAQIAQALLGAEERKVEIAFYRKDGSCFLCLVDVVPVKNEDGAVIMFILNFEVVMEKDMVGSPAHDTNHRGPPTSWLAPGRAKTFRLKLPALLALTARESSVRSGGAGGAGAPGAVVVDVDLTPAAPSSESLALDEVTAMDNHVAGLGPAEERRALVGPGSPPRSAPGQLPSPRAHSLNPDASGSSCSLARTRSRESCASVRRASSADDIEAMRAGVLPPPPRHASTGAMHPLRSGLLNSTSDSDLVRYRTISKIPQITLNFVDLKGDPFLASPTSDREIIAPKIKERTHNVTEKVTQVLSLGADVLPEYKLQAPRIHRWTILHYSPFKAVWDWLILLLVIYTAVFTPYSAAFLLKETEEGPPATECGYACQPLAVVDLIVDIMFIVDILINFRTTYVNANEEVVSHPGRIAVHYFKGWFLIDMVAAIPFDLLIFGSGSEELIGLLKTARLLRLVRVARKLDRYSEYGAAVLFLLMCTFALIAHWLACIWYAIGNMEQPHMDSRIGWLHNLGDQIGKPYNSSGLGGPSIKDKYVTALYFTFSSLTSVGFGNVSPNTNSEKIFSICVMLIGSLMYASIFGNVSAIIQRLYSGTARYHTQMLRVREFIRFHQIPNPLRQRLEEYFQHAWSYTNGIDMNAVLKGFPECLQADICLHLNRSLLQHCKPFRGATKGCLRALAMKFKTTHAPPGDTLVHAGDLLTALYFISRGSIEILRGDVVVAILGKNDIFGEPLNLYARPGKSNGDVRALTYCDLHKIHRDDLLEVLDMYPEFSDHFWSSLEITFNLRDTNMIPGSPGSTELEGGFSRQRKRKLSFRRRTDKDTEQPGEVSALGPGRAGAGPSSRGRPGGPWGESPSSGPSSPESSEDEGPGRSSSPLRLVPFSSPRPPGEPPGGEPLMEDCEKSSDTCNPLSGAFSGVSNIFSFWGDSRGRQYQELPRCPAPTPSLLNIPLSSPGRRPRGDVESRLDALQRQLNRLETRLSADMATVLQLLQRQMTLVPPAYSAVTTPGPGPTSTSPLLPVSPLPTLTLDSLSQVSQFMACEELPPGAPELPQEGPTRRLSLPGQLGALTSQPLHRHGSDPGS
Sequence of D(2) dopamine receptor (P14416 whole entry): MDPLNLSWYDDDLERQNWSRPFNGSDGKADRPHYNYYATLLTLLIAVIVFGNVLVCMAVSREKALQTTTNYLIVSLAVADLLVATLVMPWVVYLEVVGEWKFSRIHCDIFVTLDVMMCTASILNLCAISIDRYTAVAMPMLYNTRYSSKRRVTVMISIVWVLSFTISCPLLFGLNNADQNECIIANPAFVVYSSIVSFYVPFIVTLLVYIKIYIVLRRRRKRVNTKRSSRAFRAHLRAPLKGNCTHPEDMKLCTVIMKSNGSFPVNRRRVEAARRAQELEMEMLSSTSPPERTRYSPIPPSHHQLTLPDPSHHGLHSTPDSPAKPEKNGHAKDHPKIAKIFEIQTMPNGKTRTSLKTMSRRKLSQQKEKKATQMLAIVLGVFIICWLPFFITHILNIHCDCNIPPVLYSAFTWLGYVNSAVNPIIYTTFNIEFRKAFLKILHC
Sequence of Kappa-type opioid receptor (P41145 whole entry): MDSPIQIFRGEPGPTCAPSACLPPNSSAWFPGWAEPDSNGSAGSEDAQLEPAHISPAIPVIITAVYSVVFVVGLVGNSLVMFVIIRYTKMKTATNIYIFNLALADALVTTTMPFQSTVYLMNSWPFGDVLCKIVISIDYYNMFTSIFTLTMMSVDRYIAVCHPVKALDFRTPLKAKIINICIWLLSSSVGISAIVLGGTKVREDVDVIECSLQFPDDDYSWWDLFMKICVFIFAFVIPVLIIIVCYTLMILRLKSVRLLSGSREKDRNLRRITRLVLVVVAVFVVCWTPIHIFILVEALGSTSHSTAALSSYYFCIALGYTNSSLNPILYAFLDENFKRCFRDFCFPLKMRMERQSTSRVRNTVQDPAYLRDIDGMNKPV

O=c1ccc(CN2CCN([C@H]3CC[C@@](O)(c4cccc(C(F)(F)F)c4)CC3)CC2)c[nH]1
Non-Toxic: Activity (HEK293 [3]) | Activity (HEK293 [6])
Not Active: inhibition (INH) [1] | inhibition (INH) (D(2) dopamine receptor) | inhibition (INH) (D(4) dopamine receptor) | inhibition (INH) [4] | inhibition (INH) [5] | inhibition (INH) [7] | inhibition (INH) (D(1A) dopamine receptor) | inhibition (INH) [8]
active: inhibition [2]
